The values that follow come from ChEMBL document CHEMBL3745659, “Synthesis and Characterization of 4,11-Diaminoanthra[2,3-b]furan-5,10-diones: Tumor Cell Apoptosis through tNOX-Modulated NAD(+)/NADH Ratio and SIRT1” (J Med Chem, 2015).

Active and inactive are the calls of the source. The rule behind the calls is not given here.

The test system of series [1] is AGS. Briefly: Induction of apoptosis in human AGS cells assessed as viable cells at 5 uM after 24 hrs by annexin V-FITC staining-based flow cytometric analysis (Rvb=83.7%). Format: functional. The following applies: read-out: Activity. Summed up: (§1)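 AGS cells exposed to compound for 24 h; Annexin V-FITC staining and flow cytometry used to give percentage of apoptotic cells; mean ± S.E. from at least three independent experiments.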

In series [2] the test system is AGS. Briefly: Induction of apoptosis in human AGS cells assessed as viable cells at 10 uM after 24 hrs by annexin V-FITC staining-based flow cytometric analysis (Rvb=83.7%). In kind it is functional. The essentials: as §1
Series [3] relates to HeLa. Description: Antiproliferative activity against human HeLa cells after 72 hrs by MTT assay. In kind it is functional, cell-based.
Series [4] relates to AGS. Briefly: Downregulation of Bid protein level in human AGS cells after 24 hrs by Western blot analysis. Format: functional, cell-based.
In series [5] the test system is AGS. Briefly: Induction of apoptosis in human AGS cells assessed as early apoptotic cells at 10 uM after 24 hrs by annexin V-FITC staining-based flow cytometric analysis (Rvb=9.8%). Format: functional. Summed up:
as §1

The subject of series [6] is AGS. Briefly: Upregulation of acetylated p53 level in human AGS cells at 1 and 5 uM after 24 hrs by Western blot analysis. In kind it is functional, cell-based.
Series [7] has as its target T1, DNA topoisomerase 1 (Homo sapiens) (UniProt P11387).
T1 sequence (whole entry): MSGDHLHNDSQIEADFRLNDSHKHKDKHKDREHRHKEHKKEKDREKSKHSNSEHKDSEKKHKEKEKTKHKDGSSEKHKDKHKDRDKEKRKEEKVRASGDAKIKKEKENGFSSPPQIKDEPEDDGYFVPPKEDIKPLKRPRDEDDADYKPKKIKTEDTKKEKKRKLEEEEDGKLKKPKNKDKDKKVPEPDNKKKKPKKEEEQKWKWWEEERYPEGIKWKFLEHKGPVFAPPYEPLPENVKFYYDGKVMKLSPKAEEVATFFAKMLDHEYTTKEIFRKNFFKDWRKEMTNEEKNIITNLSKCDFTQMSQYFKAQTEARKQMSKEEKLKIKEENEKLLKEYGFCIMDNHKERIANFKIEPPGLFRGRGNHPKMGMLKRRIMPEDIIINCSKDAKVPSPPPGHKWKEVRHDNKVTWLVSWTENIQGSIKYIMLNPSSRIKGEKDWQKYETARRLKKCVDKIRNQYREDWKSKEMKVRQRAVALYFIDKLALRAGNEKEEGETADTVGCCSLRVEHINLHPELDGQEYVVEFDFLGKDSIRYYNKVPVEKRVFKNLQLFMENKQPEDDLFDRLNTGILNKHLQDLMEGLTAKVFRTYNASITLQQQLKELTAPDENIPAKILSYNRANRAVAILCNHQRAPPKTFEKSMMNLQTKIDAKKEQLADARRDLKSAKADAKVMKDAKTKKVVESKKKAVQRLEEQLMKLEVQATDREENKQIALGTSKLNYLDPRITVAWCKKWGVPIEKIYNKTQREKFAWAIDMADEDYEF
Description: Inhibition of Top1 (unknown origin)-mediated relaxation of pBR322 DNA at 0.5 uM incubated for 30 mins by ethidium bromide staining-based gel electrophoresis assay. The essentials: (§2)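 Supercoiled pBR322 plasmid treated with Top1 without drug or with compound at 0.5, 2.5 or 10 µM; camptothecin as reference; relaxation assessed by gel electrophoresis.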

Series [8] is described as follows: Antiproliferative activity against human HCT116 cells after 72 hrs by MTT assay. In kind it is functional, cell-based. The following applies: HCT-116, 72 h.
The test system of series [9] is AGS. Description: Induction of apoptosis in human AGS cells assessed as late apoptotic cells at 10 uM after 24 hrs by annexin V-FITC staining-based flow cytometric analysis (Rvb=5.5%). In kind it is functional. The essentials: as §1
In series [10] the test system is K562. Briefly: Resistance index, ratio of IC50 for human K562/4 cells to IC50 for human K562 cells. Format: functional.
Series [11] deals with DNA topoisomerase 2-alpha (Homo sapiens) (UniProt P11388). Description: Inhibition of Top2 (unknown origin)-mediated relaxation of pBR322 DNA at 0.1 to 2.5 uM incubated for 30 mins by ethidium bromide staining-based gel electrophoresis assay.
Sequence of DNA topoisomerase 2-alpha (Homo sapiens) (P11388 whole entry): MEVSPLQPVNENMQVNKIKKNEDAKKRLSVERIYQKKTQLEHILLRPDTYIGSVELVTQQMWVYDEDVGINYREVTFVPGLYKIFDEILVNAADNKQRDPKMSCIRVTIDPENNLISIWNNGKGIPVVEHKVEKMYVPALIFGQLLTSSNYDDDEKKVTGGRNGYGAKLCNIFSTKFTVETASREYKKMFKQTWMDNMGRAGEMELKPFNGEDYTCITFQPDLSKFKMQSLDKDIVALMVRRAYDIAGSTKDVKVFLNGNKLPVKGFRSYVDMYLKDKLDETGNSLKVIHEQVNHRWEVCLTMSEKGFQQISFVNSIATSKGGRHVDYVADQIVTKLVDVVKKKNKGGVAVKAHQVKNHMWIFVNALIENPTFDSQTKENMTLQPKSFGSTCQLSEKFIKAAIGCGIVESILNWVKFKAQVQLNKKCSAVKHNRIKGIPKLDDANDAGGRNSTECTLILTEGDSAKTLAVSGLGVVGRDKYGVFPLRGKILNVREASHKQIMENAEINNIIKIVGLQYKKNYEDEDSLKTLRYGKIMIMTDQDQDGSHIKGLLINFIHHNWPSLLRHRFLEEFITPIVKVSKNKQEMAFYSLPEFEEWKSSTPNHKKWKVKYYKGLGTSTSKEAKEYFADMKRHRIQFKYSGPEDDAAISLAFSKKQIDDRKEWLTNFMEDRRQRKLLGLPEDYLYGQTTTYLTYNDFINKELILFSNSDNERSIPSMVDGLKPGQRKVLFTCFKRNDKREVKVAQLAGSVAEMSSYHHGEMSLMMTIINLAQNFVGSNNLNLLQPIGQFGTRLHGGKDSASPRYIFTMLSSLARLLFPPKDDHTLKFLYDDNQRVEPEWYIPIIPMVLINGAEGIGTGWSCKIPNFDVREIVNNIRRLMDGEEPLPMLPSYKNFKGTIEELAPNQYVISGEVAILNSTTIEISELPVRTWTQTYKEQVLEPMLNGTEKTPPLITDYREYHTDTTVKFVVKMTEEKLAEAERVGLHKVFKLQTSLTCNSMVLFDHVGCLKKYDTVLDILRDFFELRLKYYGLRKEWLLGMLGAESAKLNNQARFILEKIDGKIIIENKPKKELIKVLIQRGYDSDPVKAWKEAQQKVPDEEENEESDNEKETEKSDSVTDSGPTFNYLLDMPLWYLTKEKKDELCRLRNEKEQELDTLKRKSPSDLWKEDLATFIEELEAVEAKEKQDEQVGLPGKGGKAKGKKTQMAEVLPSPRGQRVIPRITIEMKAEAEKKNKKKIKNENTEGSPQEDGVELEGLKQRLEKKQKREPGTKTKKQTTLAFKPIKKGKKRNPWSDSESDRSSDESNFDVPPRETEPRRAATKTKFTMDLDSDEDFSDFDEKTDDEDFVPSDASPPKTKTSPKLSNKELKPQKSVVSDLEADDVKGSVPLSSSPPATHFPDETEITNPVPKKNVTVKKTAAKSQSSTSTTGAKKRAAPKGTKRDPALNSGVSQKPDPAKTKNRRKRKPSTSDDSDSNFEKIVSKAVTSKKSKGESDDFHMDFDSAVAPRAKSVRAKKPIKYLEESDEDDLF
Series [12] relates to CCRF-CEM. Description: Antiproliferative activity against human CEM cells after 72 hrs by MTT assay. In kind it is functional, cell-based.
The subject of series [13] is AGS. Briefly: Upregulation of caspase3-directed PARP cleavage in human AGS cells at 5 uM after 24 hrs by Western blot analysis. In kind it is functional, cell-based.
Series [14] concerns the target T2, NAD-dependent protein deacetylase sirtuin-1 (Homo sapiens) (UniProt Q96EB6).
T2 sequence (whole entry): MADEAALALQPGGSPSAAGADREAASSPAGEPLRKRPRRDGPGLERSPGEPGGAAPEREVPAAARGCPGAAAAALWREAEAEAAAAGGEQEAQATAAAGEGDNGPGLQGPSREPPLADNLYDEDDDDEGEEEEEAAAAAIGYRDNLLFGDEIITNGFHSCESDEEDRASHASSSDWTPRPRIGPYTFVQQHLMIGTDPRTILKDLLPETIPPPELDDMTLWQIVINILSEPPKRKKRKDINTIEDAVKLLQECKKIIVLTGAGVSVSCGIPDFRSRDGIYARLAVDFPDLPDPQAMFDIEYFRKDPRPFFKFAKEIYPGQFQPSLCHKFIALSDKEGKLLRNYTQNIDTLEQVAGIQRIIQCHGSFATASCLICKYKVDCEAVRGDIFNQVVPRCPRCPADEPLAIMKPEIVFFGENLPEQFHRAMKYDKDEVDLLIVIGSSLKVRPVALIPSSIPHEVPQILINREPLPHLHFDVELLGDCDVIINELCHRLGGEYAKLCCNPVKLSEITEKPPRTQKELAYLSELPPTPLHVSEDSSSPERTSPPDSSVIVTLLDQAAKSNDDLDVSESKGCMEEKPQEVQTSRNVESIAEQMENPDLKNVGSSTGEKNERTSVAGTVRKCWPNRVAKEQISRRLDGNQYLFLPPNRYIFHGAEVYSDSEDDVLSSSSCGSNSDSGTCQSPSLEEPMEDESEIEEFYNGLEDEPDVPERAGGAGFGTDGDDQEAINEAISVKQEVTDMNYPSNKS
Briefly: Inhibition of human recombinant SIRT1 deacetylase activity using Arg-His-Lys-Lys(epsilon-acetyl)-AMC as substrate at 5 uM incubated for 45 mins by fluorescence analysis.

The test system of series [15] is AGS. Description: Induction of apoptosis in human AGS cells after 24 hrs by annexin V-FITC staining-based flow cytometric analysis. In kind it is functional, cell-based. Summed up: as §1
For series [16], the system named is AGS. Description: Induction of apoptosis in human AGS cells assessed as early apoptotic cells at 5 uM after 24 hrs by annexin V-FITC staining-based flow cytometric analysis (Rvb=9.8%). In kind it is functional. Summed up:
as §1

Series [17] relates to AGS. Description: Downregulation of SIRT1 protein level in human AGS cells at 1 and 5 uM after 24 after 24 hrs by Western blot analysis. Format: functional, cell-based.
The test system of series [18] is AGS. Briefly: Downregulation of tNOX protein level in human AGS cells at 1 and 5 uM after 24 hrs by Western blot analysis. In kind it is functional, cell-based.
Series [19] relates to AGS. Briefly: Increase in intracellular NAD+/NADH ratio in human AGS cells at 5 uM incubated for 5 mins. Format: functional, cell-based.
For series [20], the system named is AGS. Description: Induction of apoptosis in human AGS cells assessed as necrotic cells at 10 uM after 24 hrs by annexin V-FITC staining-based flow cytometric analysis (Rvb=1.1%). Format: functional.
The subject of series [21] is AGS. Briefly: Induction of apoptosis in human AGS cells assessed as late apoptotic cells at 5 uM after 24 hrs by annexin V-FITC staining-based flow cytometric analysis (Rvb=5.5%). Format: functional. Summed up: as §1
A short description of series [22]: Antiproliferative activity against human K562/4 cells after 72 hrs by MTT assay. In kind it is functional, cell-based. The following applies: K562/4, 72 h.
In series [23] the test system is AGS. Briefly: Induction of apoptosis in human AGS cells assessed as necrotic cells at 5 uM after 24 hrs by annexin V-FITC staining-based flow cytometric analysis (Rvb=1.1%). In kind it is functional.
Series [24] addresses T1, DNA topoisomerase 1 (Homo sapiens). Briefly: Inhibition of Top1 (unknown origin)-mediated relaxation of pBR322 DNA at 2.5 uM incubated for 30 mins by ethidium bromide staining-based gel electrophoresis assay. The essentials:
as §2

Series [25] concerns L1210. Briefly: Antiproliferative activity against mouse L1210 cells after 72 hrs by MTT assay. The note with it: L1210, 72 h.
Series [26] has as its system AGS. Description: Upregulation of phosphorylated p53 level in human AGS cells at 1 and 5 uM after 24 hrs by Western blot analysis. In kind it is functional, cell-based.
In series [27] the test system is AGS. Description: Upregulation of total p53 level in human AGS cells at 1 and 5 uM after 24 hrs by Western blot analysis. Format: cell-based.
Series [28] concerns K562. Description: Antiproliferative activity against human K562 cells after 72 hrs by MTT assay. Format: functional, cell-based. The note with it: K562, 72 h.
Series [29] concerns the target T1, DNA topoisomerase 1 (Homo sapiens). Briefly: Inhibition of Top1 (unknown origin)-mediated relaxation of pBR322 DNA at 0.5 to 10 uM incubated for 30 mins by ethidium bromide staining-based gel electrophoresis assay. The essentials:
as §2

The test system of series [30] is AGS. Description: Upregulation of caspase3-directed PARP cleavage in human AGS cells at 1 to 5 uM after 24 hrs by Western blot analysis. In kind it is functional, cell-based.

Regarding `N=C(N)NCCNc1c2c(c(NCCNC(=N)N)c3occc13)C(=O)c1ccccc1C2=O`, the viability at 5 µM in [1] is 86.3%. In addition, the viability at 10 µM in series [2] (read-out: Activity) came out at 84.9%. Also, the 50% inhibitory concentration (IC50) came to 3.27 µM in series [3]; 1.02 µM in series [8]; 9.02 µM in [12]; 6.53 µM in [22]; 5.54 µM in [25]; 1.65 µM in series [28]. In addition, the result in [4], in series [6], in [13], in [15], in series [17] and in series [18] was inactive. For the same compound, in series [26], the result was inactive. Moreover, the Activity turned out to be 10.5% in series [5]; 3% in series [9]; 8.6% in series [16]; 1.5% in series [20]; 4.2% in series [21]; 1% in series [23]. In series [27], the Activity result was “Not Active”. Besides, the inhibition result in series [7], in [11] and in series [24] was “Active” throughout. Further, in [10], the “Ratio IC50” value was 3.98. In series [14], the inhibition result is “inactive”. For the same compound, the outcome in series [19] was Active.

For the compound `CN1CCN(C(=O)c2cc3c(NCCN)c4c(c(NCCN)c3o2)C(=O)c2ccccc2C4=O)CC1`, the result in series [2], in series [5], in [9], in series [30], in series [15] and in series [18] was inactive. The result in [20] was inactive. The half-maximal inhibitory concentration (IC50) is 61.3 µM in [3]; 3.1 µM in series [8]; 25 µM in [12]; greater than 100 µM in series [22]; 26.1 µM in series [25]; 25.2 µM in [28]. Moreover, the outcome in [4] and in series [26] was Active. In addition, the inhibition entry in [29] and in [14] was “inactive” each time. Moreover, in [10], the “Ratio IC50” value was greater than 4.
